Ki and Selectivity data for 25 compounds are collected here from ChEMBL document CHEMBL1132196, “Synthesis, biochemical evaluation, and classical and three-dimensional quantitative structure-activity relationship studies of 7-substituted-1,2,3,4-tetrahydroisoquinolines and their relative affinities toward phenylethanolamine N-methyltransferase and the alpha2-adrenoceptor” (J Med Chem, 1999).

The target in test [1] is T1, Phenylethanolamine N-methyltransferase (Bos taurus, UniProt P10938).
T1 sequence (P10938 whole entry): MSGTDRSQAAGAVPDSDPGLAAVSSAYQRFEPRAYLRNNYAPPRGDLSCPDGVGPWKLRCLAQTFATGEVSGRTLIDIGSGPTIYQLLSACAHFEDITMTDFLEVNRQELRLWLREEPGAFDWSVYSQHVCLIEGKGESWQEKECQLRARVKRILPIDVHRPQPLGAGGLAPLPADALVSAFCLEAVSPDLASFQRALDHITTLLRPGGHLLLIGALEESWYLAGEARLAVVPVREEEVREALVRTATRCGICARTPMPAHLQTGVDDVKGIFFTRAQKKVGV
The test is described as follows: In vitro inhibitory activity against bovine adrenal phenylethanolamine N-methyl-transferase (PNMT).

The next test is filed under the species Bos taurus. The test is described as follows: Binding selectivity against PNMT and alpha-2-adrenoceptors, measured as a ratio of respective in vitro Ki's.
The target of test [2] is T2, Adrenergic receptor alpha-2 (Rattus norvegicus, UniProt P22086+P19328+P22909).
T2 sequence (P22086 whole entry): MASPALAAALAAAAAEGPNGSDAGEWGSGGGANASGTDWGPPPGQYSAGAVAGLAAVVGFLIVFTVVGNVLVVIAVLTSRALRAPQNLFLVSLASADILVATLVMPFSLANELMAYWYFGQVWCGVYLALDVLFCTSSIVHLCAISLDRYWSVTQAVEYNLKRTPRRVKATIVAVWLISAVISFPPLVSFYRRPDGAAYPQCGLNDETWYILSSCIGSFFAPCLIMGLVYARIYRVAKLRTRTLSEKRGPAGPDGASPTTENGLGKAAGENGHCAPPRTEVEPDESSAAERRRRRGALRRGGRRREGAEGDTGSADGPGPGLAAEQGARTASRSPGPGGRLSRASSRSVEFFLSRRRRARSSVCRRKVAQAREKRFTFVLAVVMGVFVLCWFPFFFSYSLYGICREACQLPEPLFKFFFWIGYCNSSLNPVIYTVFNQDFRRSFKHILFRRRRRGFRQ
T2 sequence (P19328 whole entry): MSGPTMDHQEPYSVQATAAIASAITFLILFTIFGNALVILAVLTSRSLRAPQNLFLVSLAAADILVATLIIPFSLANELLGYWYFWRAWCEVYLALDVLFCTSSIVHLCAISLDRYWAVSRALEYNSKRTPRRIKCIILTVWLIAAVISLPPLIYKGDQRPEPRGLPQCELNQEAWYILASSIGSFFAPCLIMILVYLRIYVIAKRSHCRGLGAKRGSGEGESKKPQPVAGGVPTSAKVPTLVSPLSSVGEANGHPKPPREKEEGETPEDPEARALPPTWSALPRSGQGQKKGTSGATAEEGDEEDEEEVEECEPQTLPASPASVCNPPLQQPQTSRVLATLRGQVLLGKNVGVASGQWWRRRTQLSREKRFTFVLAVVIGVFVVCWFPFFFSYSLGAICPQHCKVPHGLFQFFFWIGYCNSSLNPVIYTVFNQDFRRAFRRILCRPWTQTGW
T2 sequence (P22909 whole entry): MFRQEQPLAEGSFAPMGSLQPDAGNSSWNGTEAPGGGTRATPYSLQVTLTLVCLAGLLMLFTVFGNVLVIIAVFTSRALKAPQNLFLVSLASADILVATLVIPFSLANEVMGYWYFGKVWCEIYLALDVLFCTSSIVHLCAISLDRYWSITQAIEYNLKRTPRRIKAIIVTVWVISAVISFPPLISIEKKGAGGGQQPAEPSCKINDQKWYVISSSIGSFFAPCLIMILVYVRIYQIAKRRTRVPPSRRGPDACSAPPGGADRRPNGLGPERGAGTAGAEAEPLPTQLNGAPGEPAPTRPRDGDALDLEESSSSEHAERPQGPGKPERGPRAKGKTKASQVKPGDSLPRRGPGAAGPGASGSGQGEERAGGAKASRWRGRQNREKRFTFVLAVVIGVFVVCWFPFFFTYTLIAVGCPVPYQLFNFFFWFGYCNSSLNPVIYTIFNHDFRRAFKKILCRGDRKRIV
The test is described as follows: In vitro inhibitory activity against Alpha-2 adrenergic receptor using [3H]clonidine as radioligand in male Sprague-Dawley rats. The format is protein assay. The essentials:
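Rat cerebral cortex (male Sprague–Dawley) homogenised in ice-cold 50 mM Tris/HCl pH 7.7, washed by three 50 000g spins, resuspended in 200 volumes. [3H]clonidine 4.0 nM final, 25 °C for 30 min, filtration, scintillation counting. Nonspecific binding with 2 μM phentolamine. Quadruplicate, five concentrations over 16-fold range. IC50 by log-probit; Ki = IC50/(1+[clonidine]/KD).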

Test [3] addresses T1, Phenylethanolamine N-methyltransferase. As to the kind of experiment: In vitro inhibitory activity against bovine adrenal phenylethanolamine N-methyltransferase(PNMT).

A word on the Ki: it is the dissociation constant of the complex between target and ligand, obtained from inhibition or displacement.

For the compound `CC(=O)Nc1ccc2c(c1)CNCC2`, the values for the Ki in test [1] and in test [2] were 190 µM and 9.1 µM, respectively. In addition, the Selectivity in the test filed under Bos taurus is 0.48. On to `O=C(c1ccccc1)c1ccc2c(c1)CNCC2`, for which the affinity in test [1], expressed as Ki, was 2.9 µM. Besides, in the test filed under Bos taurus, the Selectivity was 9.3.

For `Brc1ccc2c(c1)CNCC2`, the Ki in test [3] is 290 nM.

Compound `CC(=O)c1ccc2c(c1)CNCC2` registered a Ki in test [1] of 4.9 µM. Also, the Selectivity in the test listed under Bos taurus is 1.2.

For the compound `Nc1ccc2c(c1)CNCC2`, in test [1], the affinity, expressed as Ki, was 27 µM. Also, the Selectivity in the test filed under Bos taurus was 0.11. `COC(=O)c1ccc2c(c1)CNCC2` registered a Ki in test [1] of 6.7 µM. In the test listed under Bos taurus, the Selectivity was 0.68.

As to `Oc1ccc2c(c1)CNCC2`, the Selectivity in the test filed under Bos taurus was 0.85. Consider `O=S(=O)(c1ccc2c(c1)CNCC2)C(Cl)(Cl)Cl`, for which, in test [3], the affinity, expressed as Ki, was 1300 nM. In test [1], `CS(=O)(=O)N(c1ccc2c(c1)CNCC2)S(C)(=O)=O` came in with a Ki of around 4500 µM. Moreover, the Selectivity in the test listed under Bos taurus turned out to be 0.042. As to `OCc1ccc2c(c1)CNCC2`, the affinity in test [1] corresponds to a Ki of 11 µM. For the same compound, in the test filed under Bos taurus, the Selectivity is 0.21. Turning to `CS(=O)(=O)c1ccc2c(c1)CNCC2`, the results for the Ki in test [1] and in test [2] were 1.3 µM and 160 µM, respectively. The Selectivity in the test filed under Bos taurus came to 120. In turn, `O=[N+]([O-])c1ccc2c(c1)CNCC2` came in with a Ki in test [1] of 0.41 µM. The Selectivity in the test filed under Bos taurus came out at 10.

Turning to `COc1ccc2c(c1)CNCC2`, in test [1], the Ki turned out to be 21 µM. Further, the Selectivity in the test filed under Bos taurus came out at 0.022.

With `O=C(c1ccc2c(c1)CNCC2)C(F)(F)F`, in test [1], the Ki worked out at 5.7 µM. The Selectivity in the test listed under Bos taurus was 5.6. With `C[S+]([O-])c1ccc2c(c1)CNCC2` (configuration not stated), the figures for the Ki in test [1] and in test [2] were 45 µM and 51 µM, respectively. The Selectivity in the test listed under Bos taurus came out at 1.1. Compound `NCc1ccc2c(c1)CNCC2` yielded a Ki in test [1] of 1900 µM. Further, the Selectivity in the test listed under Bos taurus is 0.0063.

As to `CS(=O)(=O)Nc1ccc2c(c1)CNCC2`, the Selectivity in the test listed under Bos taurus is 0.23. On the same count and under the same terms, to `NS(=O)(=O)c1ccc2c(c1)CNCC2` belongs 180. `NC(=O)c1ccc2c(c1)CNCC2` yielded a Ki in test [1] of 64 µM. Moreover, the Selectivity in the test filed under Bos taurus amounted to 0.36. In the case of `O=S(=O)(Nc1ccc(Cl)cc1)c1ccc2c(c1)CNCC2`, in the test listed under Bos taurus, the Selectivity worked out at 2.4. In test [1], `N#Cc1ccc2c(c1)CNCC2` yielded a Ki of 1.4 µM. In addition, in the test listed under Bos taurus, the Selectivity stood at 5.2. In the same order, the values of `O=C(O)c1ccc2c(c1)CNCC2` are 470 µM and 1. Turning to `CS(=O)(=O)NCc1ccc2c(c1)CNCC2`, in the test listed under Bos taurus, the Selectivity amounted to 0.055.

`C=CCS(=O)(=O)c1ccc2c(c1)CNCC2` came in with a Ki in test [1] of 9.8 µM. For the same compound, the Selectivity in the test filed under Bos taurus amounted to 9.7. On to `O=S(=O)(c1ccccc1)c1ccc2c(c1)CNCC2`, for which the Ki in test [1] was found to be 14 µM; in test [2], 21 µM. The Selectivity in the test listed under Bos taurus is 1.5.
